ChEMBL document CHEMBL1121795, “Esters of isoguvacine as potential prodrugs” (J Med Chem, 1981)

Columns and labels:
[1] = Half-life was measured in 10% human serum at 10 mM concentration; format: ADME
How it was run: (§1)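 Medium was 45 mL 0.5 M KCl, 0.5 mL phosphate buffer and 5.0 mL human serum (protein 69–78 mg/mL, BSA standard), N2-purged 2 h with pH held at 7.2–7.6 using 0.1 N HCl. Ester (0.05 or 0.5 mmol) was added; a pH-stat held 7.35 with 0.1 or 0.5 N NaOH at 37 °C. Half-life was calculated from base consumed.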

[2] = Half-life was measured in 0.5 M KCl at 10 mM concentration; format: ADME; settings: 0.5 M KCl solution
How it was run: (§2)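 Chemical stability was measured with 0.5 mmol ester in 50 mL 0.5 M KCl plus 0.5 mL pH 7.00 phosphate buffer (10 mM), at pH 7.35 and 37 °C. pH-stat titration with 0.5 N NaOH recorded base consumption against time for the 2 acid equivalents released. Pseudo-first-order half-life, mean of at least two runs.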

[3] = Half-life was measured in 10% human serum at 1 mM concentration; format: ADME; how it was run: as §1
Mus musculus [4] = species on record: Mus musculus; assay: Compound was tested for anticonvulsant activity by measuring its effect on convulsions induced by isoniazide in mice.; format: functional
How it was run: (§3)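 Mice, at least five per group at each time point, received the ester ip; convulsions were induced 0.5, 1, 2, 3, 4, 5, 6, 17 and 24 h later. Value is the minimum effective anticonvulsant dose (mg/kg), with the time between dosing and onset of activity.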

Mus musculus [5] = species on record: Mus musculus; assay: Compound was tested for anticonvulsant activity by measuring its effect on convulsions induced by bicuculline in mice.; format: functional; how it was run: as §3
Mus musculus [6] = species on record: Mus musculus; assay: Compound was tested for anticonvulsant activity by measuring its effect on convulsions induced by electroshock in mice.; format: functional; how it was run: as §3
[7] = Half-life was measured in 10% human serum at 10 mM of ester; format: ADME; how it was run: as §1
[8] = Half-life was measured in 10% human serum at 10 mM dose.; format: ADME; how it was run: as §1
[9] = Half-life was measured in 10% human serum at 1 mM dose.; format: ADME; how it was run: as §1
[10] = Half-life was measured in 0.5 M KCl at 10 mM dose.; format: ADME; settings: 0.5 M KCl solution; how it was run: as §2

Row | SMILES | half-life at 10000 µM [1] | half-life at 10000 µM [2] | half-life at 1000 µM [3] | Anticonvulsant dose (Mus musculus [4]) | Anticonvulsant dose (Mus musculus [5]) | Anticonvulsant dose (Mus musculus [6]) | half-life at 10000 µM [7] | half-life at 10000 µM [8] | half-life at 1000 µM [9] | half-life at 10000 µM [10]
1 | CCCC(=O)OCOC(=O)C1=CCNCC1.O=C(O)/C=C/C(=O)O | 0.25 h | 11.7 h | 0.06 h |  |  |  |  |  |  | 
2 | CCCCC(=O)OCOC(=O)C1=CCNCC1.O=C(O)/C=C/C(=O)O | 0.28 h | 12 h | 0.03 h |  |  |  |  |  |  | 
3 | O=C(O)/C=C/C(=O)O.O=C(OCOC(=O)c1ccccc1)C1=CCNCC1 | 0.4 h | 9.3 h | 0.07 h | >160 mg/kg | >80 mg/kg | >80 mg/kg |  |  |  | 
4 | O=C(O)/C=C/C(=O)O.O=C(OCOC(=O)C1CCCCC1)C1=CCNCC1 | 0.14 h | 10 h | 0.03 h |  |  |  |  |  |  | 
5 | CC(C)(C)C(=O)OCOC(=O)C1=CCNCC1.O=C(O)/C=C/C(=O)O | 14.9 h | 17.1 h | 4.6 h | >160 mg/kg | 20 mg/kg | 10 mg/kg |  |  |  | 
6 | CC(=O)OCOC(=O)C1=CCNCC1.O=C(O)/C=C/C(=O)O | 1.2 h | 10.9 h | 0.6 h | 40 mg/kg | >80 mg/kg | 5 mg/kg |  |  |  | 
7 | Br.CCCCOC(=O)C1=CCNCC1 |  |  |  | >160 mg/kg | 40 mg/kg | 40 mg/kg | 600 h |  |  | 
8 | Br.CCOC(=O)COC(=O)C1=CCNCC1 |  |  |  |  |  |  | 300 h |  |  | 
9 | COC(=O)C1=CCNCC1.Cl |  |  |  |  |  |  | 430 h |  |  | 
10 | CC(C)C(=O)OCOC(=O)C1=CCNCC1.O=C(O)/C=C/C(=O)O | 0.73 h | 10.8 h | 0.13 h |  |  |  |  |  |  | 
11 | CC(C)CC(=O)OCOC(=O)C1=CCNCC1.O=C(O)/C=C/C(=O)O | 3.5 h | 13.3 h | 0.72 h |  |  |  |  |  |  | 
12 | CCC(CC)C(=O)OCOC(=O)C1=CCNCC1.O=C(O)/C=C/C(=O)O | 7.9 h | 15.7 h | 2.3 h |  |  |  |  |  |  | 
13 | CCCCCC(=O)OCOC(=O)C1=CCNCC1.O=C(O)/C=C/C(=O)O | 0.32 h | 13 h | 0.06 h |  |  |  |  |  |  | 
14 | CCC(=O)OCOC(=O)C1=CCNCC1.O=C(O)/C=C/C(=O)O |  |  |  | 40 mg/kg | >80 mg/kg | >80 mg/kg |  | 0.54 h | 0.17 h | 11.1 h
15 | Cl.O=C(O)C1=CCNCC1 [ISOGUVACINE HYDROCHLORIDE] |  |  |  | >160 mg/kg | >80 mg/kg | >80 mg/kg |  |  |  | 
